Reference: ChEMBL document CHEMBL1137506, “Novel orally active, dibenzazepinone-based gamma-secretase inhibitors” (Bioorg Med Chem Lett, 2007)

Experiments:
Gamma-secretase [1] = test: Inhibition of human gamma secretase assessed as amyloid-beta40 peptide production […] by ELISA; format: cell-based; settings: hek293
Outline: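 Cell-free assay. Membrane fractions from HEK293 cells carrying γ-secretase activity are incubated with a recombinant APP C-terminal fragment as substrate. The Aβ40 peptide produced is quantified by ELISA, and IC50 is derived from it.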

Gamma-secretase [2] = test: Inhibition of human gamma secretase in HEK293 cells by reporter gene assay; format: cell-based
Outline: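 Cellular reporter assay in HEK293 cells. The γ-secretase substrate is a Notch 1 construct fused to a Gal4/VP16 transcription factor, which drives a firefly luciferase reporter gene. IC50 is taken from inhibition of the luciferase signal.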

Mus musculus = test: Increase of CTF-APP ratio in po dosed transgenic mouse AD model after 2 days; format: functional
[3] = Maximal achievable bioavailability in rat liver microsomes; format: ADME, Microsome; settings: read-out: Max Achievable Bioavailability
[4] = Maximal achievable bioavailability in human liver microsomes; format: ADME, Microsome; settings: read-out: Max Achievable Bioavailability
Outline: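 Maximal achievable bioavailability is estimated from compound incubations with liver microsomes of the stated species.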

[5] = Solubility of compound; format: physicochemical
[6] = Clearance in mouse; format: ADME, organism-based; settings: in vivo
[7] = Ratio of drug level in brain to plasma in mouse; format: ADME
[8] = Oral bioavailability in mouse at 7.8 mg/kg, po; format: ADME, organism-based; settings: in vivo
Outline: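 Oral bioavailability (F) in mice after a 7.8 mg/kg oral dose.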

Molecule CC(C(=O)NCc1cc(F)cc(F)c1)C(=O)N[C@@H]1C(=O)N(C)c2ccccc2-c2ccccc21 (mixture of isomers) has an IC50 (Gamma-secretase [1]) of 3.1 nM and an IC50 (Gamma-secretase [2]) of 8.8 nM.
With C[C@H](NC(=O)[C@@H](O)c1cc(F)cc(F)c1)C(=O)N[C@@H]1C(=O)N(C)c2ccccc2-c2ccccc21 the MED (Mus musculus) was 20 mg/kg.
Work on C[C@H](OC(=O)Nc1ccccc1)C(=O)NC1C(=O)N(C)c2ccccc2-c2ccccc21 (some centres undefined) yielded an IC50 (Gamma-secretase [1]) of 2700 nM and an IC50 (Gamma-secretase [2]) of 1500 nM.
Molecule C[C@H](C(=O)NCc1cc(F)cc(F)c1)C(=O)N[C@@H]1C(=O)N(C)c2ccccc2-c2ccccc21 has an IC50 (Gamma-secretase [1]) of 8.7 nM and an IC50 (Gamma-secretase [2]) of 7.1 nM.
CC(C(=O)NC(CO)c1ccccc1)C(=O)NC1C(=O)N(C)c2ccccc2-c2ccccc21 (centres undefined) gave an IC50 (Gamma-secretase [1]) of 22000 nM and an IC50 (Gamma-secretase [2]) greater than 25000 nM.
Work on CC(C(=O)NCc1cc(F)cc(F)c1)C(=O)N[C@H]1C(=O)N(C)c2ccccc2-c2ccccc21 (mixture of isomers) yielded an IC50 (Gamma-secretase [1]) of 620 nM and an IC50 (Gamma-secretase [2]) of 580 nM.
CC(OC(=O)NCC(F)(F)C(F)(F)F)C(=O)N[C@@H]1C(=O)N(C)c2ccccc2-c2ccccc21 (some centres undefined) showed an IC50 (Gamma-secretase [2]) of 2 nM.
In the case of CC(C(=O)NCC1CC1)C(=O)NC1C(=O)N(C)c2ccccc2-c2ccccc21 (centres undefined), the IC50 (Gamma-secretase [1]) is reported as 90 nM, the Fh [3] is reported as 12% and the Fh [4] is reported as 18%. For the same molecule, the IC50 (Gamma-secretase [2]) was 210 nM.
CC(C(=O)NCc1cc(F)cc(F)c1)C(=O)NC1C(=O)N(C)c2ccccc2-c2ccccc21 (centres undefined) showed an IC50 (Gamma-secretase [1]) of 22 nM, a Fh [3] of 9% and a Fh [4] of 10%. The IC50 (Gamma-secretase [2]) was 10 nM.
CC(C(N)=O)C(=O)NC1C(=O)N(C)c2ccccc2-c2ccccc21 (centres undefined) gave an IC50 (Gamma-secretase [1]) of 5300 nM and an IC50 (Gamma-secretase [2]) greater than 25000 nM.
In the case of CC(C(=O)NCC(F)(F)C(F)(F)F)C(=O)N[C@@H]1C(=O)N(C)c2ccccc2-c2ccccc21 (mixture of isomers), the Solubility [5] is reported as 28 mg/mL, the IC50 (Gamma-secretase [1]) is reported as 3 nM and the Fh [3] is reported as 38%. The clearance [6] was 53 mL/min/kg, the Kp [7] was 0.5 and the bioavailability [8] was 21%. It also gave an MED (Mus musculus) of 3 mg/kg, a Fh [4] of 55% and an IC50 (Gamma-secretase [2]) of 1.7 nM.
CC(C(=O)NCc1ccccc1)C(=O)NC1C(=O)N(C)c2ccccc2-c2ccccc21 (centres undefined) gave an IC50 (Gamma-secretase [1]) of 15 nM and an IC50 (Gamma-secretase [2]) of 75 nM.
In the case of CC(C(=O)NC1CCc2ccccc21)C(=O)NC1C(=O)N(C)c2ccccc2-c2ccccc21 (centres undefined), the IC50 (Gamma-secretase [1]) is reported as 12000 nM and the IC50 (Gamma-secretase [2]) is reported as 14000 nM.
Molecule C[C@@H](C(=O)NCc1cc(F)cc(F)c1)C(=O)N[C@@H]1C(=O)N(C)c2ccccc2-c2ccccc21 has an IC50 (Gamma-secretase [1]) of 2 nM and an IC50 (Gamma-secretase [2]) of 1.6 nM.
CC(C(=O)NC(C)c1ccccc1)C(=O)NC1C(=O)N(C)c2ccccc2-c2ccccc21 (centres undefined) gave an IC50 (Gamma-secretase [1]) of 5700 nM and an IC50 (Gamma-secretase [2]) of 6300 nM.
CC(C(=O)NCC(F)(F)F)C(=O)NC1C(=O)N(C)c2ccccc2-c2ccccc21 (centres undefined) showed an IC50 (Gamma-secretase [1]) of 20 nM, a Fh [3] of 37% and a Fh [4] of 55%. It also gave an IC50 (Gamma-secretase [2]) of 42 nM.
C[C@H](OC(=O)NCC(F)(F)C(F)(F)F)C(=O)N[C@@H]1C(=O)N(C)c2ccccc2-c2ccccc21 gave an IC50 (Gamma-secretase [1]) of 8.6 nM, a Fh [3] of 70% and a clearance [6] of 32 mL/min/kg. For the same molecule, the Kp [7] was 0.5, the bioavailability [8] was 23% and the MED (Mus musculus) was 3 mg/kg. The Fh [4] was 72% and the IC50 (Gamma-secretase [2]) was 1.7 nM.
CC(C(=O)NC1C(=O)N(C)c2ccccc2-c2ccccc21)C(=O)NC(C)(C)c1ccccc1 (centres undefined) showed an IC50 (Gamma-secretase [1]) greater than 20000 nM, a Fh [3] of 9% and a Fh [4] of 14%. It also gave an IC50 (Gamma-secretase [2]) greater than 20000 nM.
CCOCCNC(=O)C(C)C(=O)NC1C(=O)N(C)c2ccccc2-c2ccccc21 (centres undefined) showed an IC50 (Gamma-secretase [1]) of 3000 nM and an IC50 (Gamma-secretase [2]) of 3300 nM.
With CC(C(=O)NCCC(F)(F)F)C(=O)NC1C(=O)N(C)c2ccccc2-c2ccccc21 (centres undefined) the IC50 (Gamma-secretase [1]) was 37 nM and the IC50 (Gamma-secretase [2]) was 24 nM.
